# Reference: ChEMBL document CHEMBL4138300 (ACS Med Chem Lett, 2018)
# Activity calls are given as the source filed them. The calls are words filed in the database; no cut-off is given here.
# Tests used:
# [1] = tested on: Pfeiffer; experiment: Cytotoxicity against human Pfeiffer cells assessed as decrease in cell viability after 5 days by CellTiter-Glo reagent based luminescence assay; format: functional; details: 120 h
# [2] = target: EZH2 (Homo sapiens); experiment: Inhibition of human N-terminal His-tagged EZH2/flag-tagged EED/SUZ12/AEBP2/RBAP48 A677G mutant (2 to end residues) expressed in baculovirus infected Sf9 insect cells using histone H3 (1 to 50 residues)-GGK as substrate after 2 hrs in presence of SAM by fluorescence assay
# [3] = Stability of the compound in human liver microsomes; format: ADME, microsome
# [4] = Stability of the compound in rat liver microsomes; format: ADME, microsome
# [5] = Half life in rat liver microsomes; format: ADME, microsome
# [6] = AUC (0 to t) in ICR mouse at 10 mg/kg administered via oral gavage; format: ADME, organism-based; details: in vivo
# Method in brief: (§1)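 Single oral dose given as a CMC-Na suspension: rats 5 mg/kg, mice 10 mg/kg. Oral bioavailability was set against the matching iv arm (rats 0.5 mg/kg, mice 1.0 mg/kg).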
# [7] = Half life in human liver microsomes; format: ADME, microsome
# [8] = Cmax in ICR mouse at 10 mg/kg administered via oral gavage; format: ADME, organism-based; parameters: dose 10 mg/kg, route oral; details: in vivo; method in brief: as §1
# [9] = Apparent volume of distribution during terminal phase in ICR mouse at 10 mg/kg administered via oral gavage; format: ADME, organism-based; details: in vivo, read-out: Vz/F; method in brief: as §1
# [10] = tested on: Pfeiffer; experiment: Antitumor activity against human Pfeiffer cells xenografted in athymic nude mouse assessed as tumor growth inhibition at 10 mg/kg, po qd administered for 20 days measured twice per week; format: functional; details: 480 h, read-out: TGI
# Method in brief: (§2)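 Pfeiffer xenografts were grown to about 150-200 mm³ before dosing. The compound was given orally once daily for 20 days at the dose in each line (10, 30 or 100 mg/kg), with a reference EZH2 inhibitor dosed at 100 mg/kg. Tumor growth inhibition was expressed as percent reduction in tumor size.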
# [11] = target: T1, Histone-lysine N-methyltransferase EZH2 (Homo sapiens, UniProt Q15910); experiment: Inhibition of EZH2 in human Pfeiffer cells assessed as reduction in H3K27 trimethylation after 3 days by Western blot analysis; format: cell-based
# [12] = Mean residence time (0 to infinity) in Sprague-Dawley rat at 5 mg/kg administered via oral gavage; format: ADME, organism-based; details: in vivo; method in brief: as §1
# [13] = Half life in Sprague-Dawley rat at 5 mg/kg administered via oral gavage; format: ADME, organism-based; details: in vivo; method in brief: as §1
# [14] = Mean residence time (0 to infinity) in ICR mouse at 1 mg/kg, iv; format: ADME, organism-based; details: in vivo
# Method in brief: (§3)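 Single intravenous dose: rats 0.5 mg/kg, mice 1.0 mg/kg. Plasma exposure and terminal-phase parameters were calculated from the concentration–time profile. These serve as the iv reference for bioavailability.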
# [15] = Protein binding in human plasma; format: ADME, cell-free; details: read-out: PPB (converted)
# [16] = Apparent volume of distribution during terminal phase in Sprague-Dawley rat at 5 mg/kg administered via oral gavage; format: ADME, organism-based; details: in vivo, read-out: Vz/F; method in brief: as §1
# [17] = Protein binding in mouse plasma; format: ADME, cell-free; details: read-out: PPB (converted)
# [18] = tested on: Pfeiffer; experiment: Antitumor activity against human Pfeiffer cells xenografted in athymic nude mouse assessed as tumor growth inhibition at 100 mg/kg, po qd administered for 20 days measured twice per week; format: functional; method in brief: as §2
# [19] = Oral bioavailability in Sprague-Dawley rat at 5 mg/kg administered via gavage; format: ADME, organism-based; details: in vivo; method in brief: as §1
# [20] = tested on: Pfeiffer; experiment: Antitumor activity against human Pfeiffer cells xenografted in athymic nude mouse assessed as tumor growth inhibition administered po qd for 20 days measured twice per week; format: functional, organism-based
# Method in brief: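 Pfeiffer xenografts were grown to about 150-200 mm³ before dosing. Compound was given orally once daily for 20 days at 10, 30 or 100 mg/kg. A reference EZH2 inhibitor (100 mg/kg) was run alongside. Tumor size reduction was the efficacy read-out.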
# [21] = Apparent clearance during terminal phase in Sprague-Dawley rat at 5 mg/kg administered via oral gavage; format: ADME, organism-based; details: in vivo, read-out: CLz/F; method in brief: as §1
# [22] = Cmax in Sprague-Dawley rat at 5 mg/kg administered via oral gavage; format: ADME, organism-based; parameters: dose 5 mg/kg, route oral; details: in vivo; method in brief: as §1
# [23] = AUC (0 to t) in ICR mouse at 1 mg/kg, iv; format: ADME, organism-based; details: in vivo; method in brief: as §3
# [24] = Half life in ICR mouse at 10 mg/kg administered via oral gavage; format: ADME, organism-based; details: in vivo; method in brief: as §1
# [25] = Apparent clearance during terminal phase in ICR mouse at 10 mg/kg administered via oral gavage; format: ADME, organism-based; details: in vivo, read-out: CLz/F; method in brief: as §1
# [26] = target: T1, Histone-lysine N-methyltransferase EZH2; experiment: Inhibition of EZH2 in human WSU-DLCL2 cells assessed as reduction in H3K27 trimethylation after 3 days by Western blot analysis; format: cell-based
# Target sequence in this assay (Q15910 whole entry): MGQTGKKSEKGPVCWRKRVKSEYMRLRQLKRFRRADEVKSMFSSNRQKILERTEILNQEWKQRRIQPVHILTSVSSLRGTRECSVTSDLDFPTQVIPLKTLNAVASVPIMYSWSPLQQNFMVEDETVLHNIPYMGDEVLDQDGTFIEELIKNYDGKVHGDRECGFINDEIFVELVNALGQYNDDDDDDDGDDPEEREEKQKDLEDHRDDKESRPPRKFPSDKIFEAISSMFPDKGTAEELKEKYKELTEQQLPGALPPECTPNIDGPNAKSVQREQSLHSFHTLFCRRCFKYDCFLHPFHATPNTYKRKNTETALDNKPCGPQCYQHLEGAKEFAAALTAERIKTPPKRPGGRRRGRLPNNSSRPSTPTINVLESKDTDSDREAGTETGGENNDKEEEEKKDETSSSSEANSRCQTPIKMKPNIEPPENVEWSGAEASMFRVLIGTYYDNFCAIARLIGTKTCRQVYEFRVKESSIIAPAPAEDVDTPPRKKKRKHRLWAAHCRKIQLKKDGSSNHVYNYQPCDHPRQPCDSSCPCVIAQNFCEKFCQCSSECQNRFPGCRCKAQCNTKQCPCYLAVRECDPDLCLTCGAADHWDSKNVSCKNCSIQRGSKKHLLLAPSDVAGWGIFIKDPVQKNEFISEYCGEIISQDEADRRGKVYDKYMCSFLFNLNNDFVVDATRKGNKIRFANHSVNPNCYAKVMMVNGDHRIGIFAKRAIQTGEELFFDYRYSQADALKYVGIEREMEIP
# [27] = Protein binding in rat plasma; format: ADME, cell-free; details: read-out: PPB (converted)
# [28] = AUC (0 to t) in Sprague-Dawley rat at 0.5 mg/kg, iv; format: ADME, organism-based; details: in vivo; method in brief: as §3
# [29] = Mean residence time (0 to infinity) in Sprague-Dawley rat at 0.5 mg/kg, iv; format: ADME, organism-based; details: in vivo; method in brief: as §3
# [30] = tested on: Mus musculus; experiment: Apparent volume of distribution during terminal phase in ICR mouse at 1 mg/kg, iv; format: ADME, organism-based; details: in vivo; method in brief: as §3
# [31] = Oral bioavailability in ICR mouse at 10 mg/kg administered via gavage; format: ADME, organism-based; details: in vivo; method in brief: as §1
# [32] = Mean residence time (0 to infinity) in ICR mouse at 10 mg/kg administered via oral gavage; format: ADME, organism-based; details: in vivo; method in brief: as §1
# [33] = tested on: Rattus norvegicus; experiment: Apparent volume of distribution during terminal phase in Sprague-Dawley rat at 0.5 mg/kg, iv; format: ADME, organism-based; details: in vivo; method in brief: as §3
# [34] = AUC (0 to t) in Sprague-Dawley rat at 5 mg/kg administered via oral gavage; format: ADME, organism-based; details: in vivo; method in brief: as §1
# [35] = tested on: Mus musculus; experiment: Toxicity in athymic nude mouse xenografted with human Pfeiffer cells assessed as body weight loss at 10 to 100 mg/kg, po qd administered for 20 days measured twice per week; format: organism-based; details: in vivo, 480 h
# [36] = tested on: Pfeiffer; experiment: Antitumor activity against human Pfeiffer cells xenografted in athymic nude mouse assessed as tumor growth inhibition at 30 mg/kg, po qd administered for 20 days measured twice per week; format: functional; details: 480 h, read-out: TGI; method in brief: as §2
structure (smiles),measurement,setting,value
CCN(c1cc(C(=O)NCc2c(OC)cc(C)[nH]c2=O)c2ccoc2c1)C1CCOCC1,IC50,[1],> 5000 nM
same,IC50,[2],331 nM
CCN(c1cc2oc(Cl)cc2c(C(=O)NCc2c(OC)cc(C)[nH]c2=O)c1C)C1CCOCC1,IC50,[1],21 nM
same,IC50,[2],0.4 nM
CCN(c1cc2occc2c(C(=O)NCc2c(C(F)(F)F)cc(C)[nH]c2=O)c1C)C1CCOCC1,IC50,[1],3300 nM
same,IC50,[2],4.6 nM
CCN(c1cc2occc2c(C(=O)NCc2c(OC)cc(C)[nH]c2=O)c1C(F)(F)F)C1CCOCC1,IC50,[2],2000 nM
CCN(c1cc2oc(C3CC3)cc2c(C(=O)NCc2c(OC)cc(C)[nH]c2=O)c1C)C1CCOCC1,IC50,[1],11 nM
same,IC50,[2],0.5 nM
CCN(c1cc2oc(C#N)cc2c(C(=O)NCc2c(OC)cc(C)[nH]c2=O)c1C)C1CCOCC1,IC50,[1],17 nM
same,IC50,[2],0.8 nM
CCN(c1cc2sccc2c(C(=O)NCc2c(C)cc(C)[nH]c2=O)c1C)C1CCOCC1,IC50,[1],1830 nM
same,IC50,[2],6 nM
CCc1c(N(CC)C2CCOCC2)cc2oc(CN3CCN(C)CC3)cc2c1C(=O)NCc1c(OC)cc(C)[nH]c1=O,IC50,[1],8 nM
same,IC50,[2],0.1 nM
same,Stability,[3],Stable
same,Stability,[4],Stable
CCc1c(N(CC)C2CCOCC2)cc2oc(C3CCN(C)CC3)cc2c1C(=O)NCc1c(C)cc(C)[nH]c1=O,IC50,[1],7 nM
same,IC50,[2],6.1 nM
same,half-life,[5],> 1 h
same,AUC(0-t),[6],439 ng·h/mL
same,half-life,[7],> 1 h
CCc1c(N(CC)C2CCOCC2)cc2oc(CN3CCOCC3)cc2c1C(=O)NCc1c(OC)cc(C)[nH]c1=O,IC50,[1],3 nM
same,IC50,[2],7.8 nM
same,Stability,[3],Stable
same,Stability,[4],Stable
CCc1c(N(CC)C2CCOCC2)cc2oc(CN3CCCCC3)cc2c1C(=O)NCc1c(OC)cc(C)[nH]c1=O,IC50,[1],2 nM
same,IC50,[2],6.4 nM
same,Stability,[3],Stable
same,Stability,[4],Stable
CCN(c1cc2oc(F)cc2c(C(=O)NCc2c(OC)cc(C)[nH]c2=O)c1C)C1CCOCC1,IC50,[1],160 nM
same,IC50,[2],4.1 nM
CCN(c1cc2occc2c(C(=O)NCc2c(OC)cc(C)[nH]c2=O)c1C)C1CCOCC1,IC50,[1],20 nM
same,IC50,[2],4 nM
CCN(c1cc2occc2c(C(=O)NCc2c(C)cc(C)[nH]c2=O)c1C)C1CCOCC1,IC50,[1],240 nM
same,IC50,[2],4 nM
CCN(c1cc2oc(C)cc2c(C(=O)NCc2c(C)cc(C)[nH]c2=O)c1C)C1CCOCC1,IC50,[1],21 nM
same,IC50,[2],3.8 nM
CCc1c(N(CC)C2CCOCC2)cc2oc(C3CCN(C(C)C)CC3)cc2c1C(=O)NCc1c(C)cc(C)[nH]c1=O,IC50,[1],6 nM
same,Cmax,[8],257 ng/mL
same,Vd/F,[9],21.9 L/kg
same,inhibition in vivo at 10 mg/kg,[10],28%
same,half-life,[5],> 0.5 h
same,IC50,[11],8 nM
same,inhibition,[11],Dose-dependent effect
same,MRT inf,[12],3 h
same,AUC(0-t),[6],774 ng·h/mL
same,half-life,[13],1 h
same,MRT inf,[14],1.3 h
same,fraction unbound,[15],0.061
same,half-life,[7],> 0.5 h
same,Vd/F,[16],24.1 L/kg
same,fraction unbound,[17],0.073
same,inhibition in vivo at 100 mg/kg,"[18]; 480 h, read-out: TGI",97%
same,bioavailability,[19],9%
same,TGI,[20],Dose-dependent effect
same,CL/F,[21],287 mL/min/kg
same,Cmax,[22],93 ng/mL
same,AUC(0-t),[23],483 ng·h/mL
same,half-life,[24],1.3 h
same,CL/F,[25],202 mL/min/kg
same,IC50,[26],55 nM
same,fraction unbound,[27],0.06
same,AUC(0-t),[28],325 ng·h/mL
same,MRT inf,[29],1 h
same,Vz/F,[30],3.679 L/kg
same,bioavailability,[31],16%
same,MRT inf,[32],2.7 h
same,Vz/F,[33],2.556 L/kg
same,AUC(0-t),[34],239 ng·h/mL
same,Activity,[35],Non-Toxic
same,inhibition in vivo at 30 mg/kg,[36],83%
CCN(c1cc(-c2ccc(CN3CCOCC3)cc2)cc(C(=O)NCc2c(C)cc(C)[nH]c2=O)c1C)C1CCOCC1 [TAZEMETOSTAT],IC50,[1],38 nM
same,TGI,[18],Active
same,Activity,[35],Non-Toxic
CCN(c1cc2occc2c(C(=O)NCc2ccc(C)[nH]c2=O)c1Cl)C1CCOCC1,IC50,[1],150 nM
same,IC50,[2],6.5 nM
CCc1cc(C)[nH]c(=O)c1CNC(=O)c1c(C)c(N(CC)C2CCOCC2)cc2occc12,IC50,[1],220 nM
same,IC50,[2],0.6 nM
CCN(c1cc2oc(C)cc2c(C(=O)NCc2c(OC)cc(C)[nH]c2=O)c1C)C1CCOCC1,IC50,[1],14 nM
same,IC50,[2],2.9 nM
CCc1c(N(CC)C2CCOCC2)cc2oc(CN3CCOCC3)cc2c1C(=O)NCc1c(C)cc(C)[nH]c1=O,IC50,[1],14 nM
same,IC50,[2],4.6 nM
same,Stability,[3],Stable
same,Stability,[4],Stable
CCN(c1cc2occ(C)c2c(C(=O)NCc2c(OC)cc(C)[nH]c2=O)c1C)C1CCOCC1,IC50,[1],1300 nM
same,IC50,[2],5.9 nM
CCN(c1cc2oc(C(F)(F)F)cc2c(C(=O)NCc2c(OC)cc(C)[nH]c2=O)c1C)C1CCOCC1,IC50,[1],17 nM
same,IC50,[2],2.7 nM
CCc1c(N(CC)C2CCOCC2)cc2occc2c1C(=O)NCc1c(OC)cc(C)[nH]c1=O,IC50,[1],15 nM
same,IC50,[2],3.3 nM
